In ChEMBL document CHEMBL1149489, “Synthesis and biological evaluation of benzamides and benzamidines as selective inhibitors of VEGFR tyrosine kinases” (Bioorg Med Chem Lett, 2006):
Calls of active or inactive are those of the source. The calls are words filed in the database; no cut-off is given here.

Molecular target: Epidermal growth factor receptor (Homo sapiens) (UniProt P00533)
Assay: Inhibition of EGFR at 10 uM
Procedure, shortened: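 ELISA autophosphorylation-type assay. Wells were coated overnight at 4 °C with 50 µg/ml poly(Glu:Tyr, 4:1) in PBS. The kinase reaction ran 20 min in 50 mM HEPES, 125 mM NaCl, 10 mM MgCl2, pH 7.4, with 100 µM ATP and compound at 10 µM. Phosphotyrosine was detected with HRP anti-phosphotyrosine antibody and TMB, acid-stopped, and read at A450.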

Chain of Epidermal growth factor receptor (Homo sapiens) (P00533 whole entry): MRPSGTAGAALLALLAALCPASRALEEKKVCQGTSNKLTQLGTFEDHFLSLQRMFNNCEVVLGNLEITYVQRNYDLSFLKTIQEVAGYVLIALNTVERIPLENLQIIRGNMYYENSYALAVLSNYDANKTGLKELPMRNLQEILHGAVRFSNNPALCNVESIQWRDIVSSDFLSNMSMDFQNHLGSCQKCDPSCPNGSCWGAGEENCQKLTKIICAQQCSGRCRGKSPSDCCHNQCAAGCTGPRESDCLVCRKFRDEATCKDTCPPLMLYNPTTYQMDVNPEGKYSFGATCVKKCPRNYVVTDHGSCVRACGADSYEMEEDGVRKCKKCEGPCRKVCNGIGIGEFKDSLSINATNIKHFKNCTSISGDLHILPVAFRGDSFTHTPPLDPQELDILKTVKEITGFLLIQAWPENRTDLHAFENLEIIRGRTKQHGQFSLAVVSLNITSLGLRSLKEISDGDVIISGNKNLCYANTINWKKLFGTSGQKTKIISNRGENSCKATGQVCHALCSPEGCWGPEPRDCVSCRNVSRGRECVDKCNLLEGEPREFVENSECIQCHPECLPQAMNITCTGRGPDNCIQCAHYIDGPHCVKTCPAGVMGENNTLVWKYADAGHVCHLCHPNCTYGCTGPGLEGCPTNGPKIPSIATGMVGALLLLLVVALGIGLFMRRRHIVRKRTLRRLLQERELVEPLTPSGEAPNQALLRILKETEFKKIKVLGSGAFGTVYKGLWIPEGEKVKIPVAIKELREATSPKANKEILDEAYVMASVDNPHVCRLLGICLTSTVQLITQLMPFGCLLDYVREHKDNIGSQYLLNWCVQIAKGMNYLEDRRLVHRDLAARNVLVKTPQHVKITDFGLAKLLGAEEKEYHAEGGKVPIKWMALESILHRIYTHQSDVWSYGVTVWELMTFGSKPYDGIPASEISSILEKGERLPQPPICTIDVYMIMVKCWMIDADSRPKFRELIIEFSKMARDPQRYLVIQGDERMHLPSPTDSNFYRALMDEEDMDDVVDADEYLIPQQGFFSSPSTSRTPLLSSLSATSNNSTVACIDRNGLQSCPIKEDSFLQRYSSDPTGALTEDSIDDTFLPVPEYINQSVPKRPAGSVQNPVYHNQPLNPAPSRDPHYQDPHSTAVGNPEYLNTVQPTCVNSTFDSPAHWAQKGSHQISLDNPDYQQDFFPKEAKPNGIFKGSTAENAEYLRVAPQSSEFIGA

Row | Structure (SMILES) | Activity
1 | COc1cc(NCc2ccncc2)c(C(=O)Nc2ncccn2)cc1OC | inactive
2 | N=C(Nc1ccc(Cl)cc1)c1ccccc1NCc1ccncc1 | inactive
3 | O=C(Nc1ccccc1Cl)c1ccccc1OCc1ccncc1 | inactive
4 | COc1cc(NCc2ccncc2)c(C(=O)Nc2cnccn2)cc1OC | inactive
5 | N=C(Nc1ccccc1C(F)(F)F)c1ccccc1NCc1ccncc1 | inactive
6 | O=C(Nc1ccccc1C(F)(F)F)c1ccccc1OCc1ccncc1 | inactive
7 | N=C(Nc1ccc(Cl)cc1)c1ccccc1OCc1ccncc1 | inactive
8 | N=C(Nc1ccccc1C(F)(F)F)c1ccccc1OCc1ccncc1 | inactive
9 | O=C(Nc1ccccn1)c1ccccc1NCc1ccncc1 | inactive
10 | O=C(Nc1ncccn1)c1ccccc1NCc1ccncc1 | inactive
11 | N=C(Nc1ccccc1Cl)c1ccccc1NCc1ccncc1 | inactive
12 | O=C(Nc1cnccn1)c1ccccc1NCc1ccncc1 | inactive

The next lines start with the values.

Row | Activity | Structure (SMILES)
13 | inactive | COc1cc(OCc2ccncc2)c(C(=O)Nc2cnccn2)cc1OC
14 | inactive | COc1cc(OCc2ccncc2)c(C(=N)Nc2ccccc2Cl)cc1OC
15 | inactive | COc1cc(OCc2ccncc2)c(C(=O)Nc2ccccc2C(F)(F)F)cc1OC
16 | inactive | COc1cc(NCc2ccncc2)c(C(=N)Nc2ccccc2C(F)(F)F)cc1OC
17 | inactive | COc1cc(NCc2ccncc2)c(C(=O)Nc2ccccn2)cc1OC
18 | inactive | COc1cc(OCc2ccncc2)c(C(=N)Nc2ccccc2C(F)(F)F)cc1OC
19 | inactive | COc1cc(OCc2ccncc2)c(C(=O)Nc2ccccn2)cc1OC
20 | inactive | COc1cc(OCc2ccncc2)c(C(=O)Nc2ncccn2)cc1OC
21 | inactive | N=C(Nc1ccccc1Cl)c1ccccc1OCc1ccncc1
22 | inactive | COc1cc(OCc2ccncc2)c(C(=N)Nc2ccc(Cl)cc2)cc1OC
23 | inactive | COc1cc(NCc2ccncc2)c(C(=N)Nc2ccc(Cl)cc2)cc1OC
24 | inactive | COc1cc(OCc2ccncc2)c(C(=O)Nc2ccccc2Cl)cc1OC
25 | inactive | COc1cc(NCc2ccncc2)c(C(=N)Nc2ccccc2Cl)cc1OC
26 | inactive | COc1cc(OCc2ccncc2)c(C(=O)Nc2ccc(Cl)cc2)cc1OC
